Consider eleven compounds from ChEMBL document CHEMBL1139462, “Identification of novel and improved antimitotic agents derived from noscapine” (J Med Chem, 2005).

pEC50: −log10 of the molar value. Activity calls are given as the source filed them. The rule behind the calls is not given here.

Data set [1] in a line: Cell cycle arrest in HEK293EBNA cells by accumulation at G1 phase cell at 10 uM relative to DMSO. The class given is functional, cell-based. The following applies: Homo sapiens, HEK293-EBNA. The gist of the method:
(§1)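 HEK293 cells were exposed for 16 h to compound or to a 0.5% DMSO vehicle control. Cell-cycle phase distribution (G1, S, G2/M) was determined by FACS analysis and compared with the DMSO profile.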

The nature of data set [2]: Cell cycle arrest in HEK293EBNA cells by accumulation at S phase cell at 10 uM relative to DMSO. The class given is functional, cell-based. The following applies: Homo sapiens, HEK293-EBNA. The procedure, abridged: as §1
Data set [3] is described as follows: Cell cycle arrest in HEK293EBNA cells by accumulation at G2/M phase cell at 10 uM relative to DMSO. The following applies: Homo sapiens, HEK293-EBNA. The format is functional, cell-based. The gist of the method: as §1
The nature of data set [4]: AUC in mouse at 20 mg/kg, po. Also noted: dose 20 mg/kg, route oral. The conditions noted are these: plasma. The format is ADME, organism-based.
Data set [5] can be described thus: Bioavailability in mouse at 20 mg/kg, po. The class given is ADME, organism-based. The conditions noted are these: in vivo.
The nature of data set [6]: Cell cycle arrest in HEK293EBNA cells by accumulation at G1 phase cell at 50 uM relative to DMSO. The class given is functional, cell-based. The following applies: Homo sapiens, HEK293-EBNA. The procedure, abridged:
(§2)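 HEK293 cells were exposed to compound for 16 h at the stated concentration, then analyzed by FACS for cell-cycle distribution (G1, S and G2/M fractions). Profiles were compared with a 0.5% DMSO vehicle control.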

Data set [7] is described as follows: Cell cycle arrest in HEK293EBNA cells by accumulation at S phase cell at 50 uM relative to DMSO. The format is functional, cell-based. The conditions noted are these: Homo sapiens, HEK293-EBNA. The procedure, abridged:
as §2

A short description of data set [8]: Cell cycle arrest in HEK293EBNA cells by accumulation at G2/M phase cell at 50 uM relative to DMSO. The format is functional, cell-based. The conditions noted are these: Homo sapiens, HEK293-EBNA. The procedure, abridged:
as §2

A further data set concerns the target Tubulin. Put plainly: Inhibition of tubulin polymerization. The format is protein-complex assay, Homo sapiens.
Data set [9] deals with A549. Put plainly: Effect on cell growth in A549 cells by MTS assay. The class given is functional, cell-based. The conditions noted are these: Homo sapiens. (In general: Formazan colour is commonly taken as a measure of viable cells.)
Data set [10] is described as follows: AUC in mouse at 2 mg/kg, iv. The format is ADME, organism-based. Details: dose 2 mg/kg, route intravenous. The conditions noted are these: plasma.
The subject of data set [11] is Mus musculus. Put plainly: (§3) Volume of distribution in mouse at 2 mg/kg, iv. The format is ADME, organism-based. Details: dose 2 mg/kg, route intravenous. The conditions noted are these: in vivo.
In data set [12] the test system is Mus musculus. Put plainly: (§4) Half life in mouse at 2 mg/kg, iv. The class given is ADME, organism-based. Also noted: dose 2 mg/kg, route intravenous. The following applies: in vivo.
The nature of data set [13]: Cell cycle arrest in HEK293EBNA cells by accumulation at G1 phase cell at 1 uM relative to DMSO. The format is functional, cell-based. The following applies: Homo sapiens, HEK293-EBNA. The procedure, abridged: as §2
The nature of data set [14]: Cell cycle arrest in HEK293EBNA cells by accumulation at S phase cell at 1 uM relative to DMSO. The format is functional, cell-based. The conditions noted are these: Homo sapiens, HEK293-EBNA. The procedure, abridged: as §2
The nature of data set [15]: Cell cycle arrest in HEK293EBNA cells by accumulation at G2/M phase cell at 1 uM relative to DMSO. The conditions noted are these: Homo sapiens, HEK293-EBNA. The format is functional, cell-based. The procedure, abridged: as §2
For data set [16], the system named is A549. Put plainly: Effect on cell growth in A549 cells by colony-forming assay. The class given is functional, cell-based. The following applies: Homo sapiens.
In data set [17] the test system is NIH3T3. Put plainly: Effect on cell growth in nondividing Swiss 3T3 cells at 50 uM by MTS assay. The format is functional, cell-based. The following applies: Mus musculus.
Data set [18] in a line: as §3. The format is ADME, organism-based. Details: dose 2 mg/kg, route intravenous. The conditions noted are these: in vivo, read-out: Vdss.
Data set [19] is described as follows: as §4. The class given is ADME, organism-based. Also noted: dose 2 mg/kg, route intravenous. The following applies: in vivo.
Data set [20] can be described thus: Clearance in mouse at 2 mg/kg, iv. The following applies: in vivo. Also noted: dose 2 mg/kg, route intravenous. The format is ADME, organism-based. The gist of the method:
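Pharmacokinetics were measured in mice, with an intravenous dose of 2 mg/kg; the study's oral arm used 20 mg/kg po.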

A short description of data set [21]: Cell cycle arrest in HEK293EBNA cells by accumulation at G1 phase cell at 0.5 uM relative to DMSO. The conditions noted are these: Homo sapiens, HEK293-EBNA. The class given is functional, cell-based. The gist of the method:
as §2

The nature of data set [22]: Cell cycle arrest in HEK293EBNA cells by accumulation at S phase cell at 0.5 uM relative to DMSO. The conditions noted are these: Homo sapiens, HEK293-EBNA. The class given is functional, cell-based. The procedure, abridged:
as §2

Data set [23] is described as follows: Cell cycle arrest in HEK293EBNA cells by accumulation at G2/M phase cell at 0.5 uM relative to DMSO. The class given is functional, cell-based. The following applies: Homo sapiens, HEK293-EBNA. The procedure, abridged:
as §2

A short description of data set [24]: Cell cycle arrest in HEK293EBNA cells by accumulation at G1 phase cell at 5 uM relative to DMSO. The format is functional, cell-based. The conditions noted are these: Homo sapiens, HEK293-EBNA. The procedure, abridged:
as §2

A short description of data set [25]: Cell cycle arrest in HEK293EBNA cells by accumulation at S phase cell at 5 uM relative to DMSO. The format is functional, cell-based. The following applies: Homo sapiens, HEK293-EBNA. The gist of the method:
as §2

Data set [26] can be described thus: Cell cycle arrest in HEK293EBNA cells by accumulation at G2/M phase cell at 5 uM relative to DMSO. The class given is functional, cell-based. The conditions noted are these: Homo sapiens, HEK293-EBNA. The procedure, abridged: as §2
Data set [27] is described as follows: Cell cycle arrest in HEK293EBNA cells by accumulation at G1 phase cell at 0.1 uM relative to DMSO. The class given is functional, cell-based. The conditions noted are these: Homo sapiens, HEK293-EBNA. The procedure, abridged: as §1
A short description of data set [28]: Cell cycle arrest in HEK293EBNA cells by accumulation at S phase cell at 0.1 uM relative to DMSO. The class given is functional, cell-based. The conditions noted are these: Homo sapiens, HEK293-EBNA. The gist of the method: as §1
Data set [29] in a line: Cell cycle arrest in HEK293EBNA cells by accumulation at G2/M phase cell at 0.1 uM relative to DMSO. The class given is functional, cell-based. The following applies: Homo sapiens, HEK293-EBNA. The gist of the method: as §1
The test system of data set [30] is NIH3T3. The data set can be described thus: Effect on cell growth in nondividing Swiss 3T3 cells at 3 uM by MTS assay. The conditions noted are these: Mus musculus. The format is functional, cell-based. The procedure, abridged: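 Swiss 3T3 cells were tested in either a dividing or a nondividing state. Growth was read out by MTS assay, and an EC50 was derived for the dividing cells.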

In the case of `COc1cc2c(c(OC)c1OC)-c1ccc(OC)c(=O)cc1[C@@H](NC(C)=O)CC2`, the Activity in [1] was 3%; in [2] it was 14%; in [3] it was 83%.
As for `COc1ccc2c(c1OC)C(=O)O[C@@H]2[C@H]1c2c(cc3c(c2OC)OCO3)CCN1C` [NOSCAPINE], the AUC (commonly the area under the concentration-time curve, a measure of exposure) was found to be 524 ng·h/mL in data set [4] and 345 ng·h/mL in data set [10]. The bioavailability (in general, the share of a dose that reaches the circulation, judged against a reference dose that is usually intravenous) in data set [5] is 14.1%. The Activity in data set [6] was 19%; in [7], 31%; in data set [8] it was 50%. In addition, the negative-log EC50 (pEC50) – broadly, −log10 of the EC50, conventionally taken in molar units – is less than 4.30 on Tubulin and 4.60 in the data set with A549 [9]. For the same compound, the volume of distribution (Vdss) (as a rule, the apparent volume that relates the amount in the body to the concentration in plasma or blood) in the data set with Mus musculus [11] came to 15.53 L/kg. The compound further yielded a t1/2 in the data set with Mus musculus [12] of 50 min.
Turning to `COc1ccc2c(c1O)C(=O)O[C@@H]2[C@H]1c2c(cc3c(c2OC)OCO3)CCN1C`, the AUC came out at 740 ng·h/mL in [4] and 331 ng·h/mL in [10]. In [5], this compound gave a bioavailability of 22%. The Activity in data set [13] is 3%; in data set [14], 9%; in data set [15], 88%. The pEC50 was 6.15 at Tubulin, 6.22 with A549 [9] and 6.30 with A549 [16]. Besides, in the data set with NIH3T3 [17], the result was inactive. In addition, the Vd in [18] is 28.1 L/kg. Moreover, the half-life (commonly the time in which the quantity being followed falls by half) in data set [19] was 168 min. The clearance (as a rule, the volume of plasma or blood freed of the substance per unit of time) in data set [20] turned out to be 101 mL/min/kg.
In the case of `CC[C@]1(O)C[C@@H]2CN(CCc3c([nH]c4ccccc34)[C@@](C(=O)OC)(c3cc4c(cc3OC)N(C)[C@H]3[C@@](O)(C(=O)OC)[C@H](OC(C)=O)[C@]5(CC)C=CCN6CC[C@]43[C@@H]65)C2)C1` [VINBLASTINE], the negative-log EC50 (pEC50) with A549 [9] is 9.05; in the data set with A549 [16], 9.30.
`CNc1c(OC)ccc2c1C(=O)O[C@@H]2[C@H]1c2c(cc3c(c2OC)OCO3)CCN1C`: the Activity was 8% in data set [21], 25% in [22] and 67% in data set [23].
As for `COc1ccc2c(c1S)C(=O)O[C@@H]2[C@H]1c2c(cc3c(c2OC)OCO3)CCN1C`, the Activity in [24] was 3%; in [25] it was 7%; in data set [26] it was 90%.
Regarding `COc1ccc2c(c1)C(=O)O[C@@H]2[C@H]1c2c(cc3c(c2OC)OCO3)CCN1C`, the values for the Activity in data set [13], in [14] and in [15] were 4%, 6% and 90%, respectively.
On to `COc1ccc2c(c1OS(=O)(=O)C(F)(F)F)C(=O)O[C@@H]2[C@H]1c2c(cc3c(c2OC)OCO3)CCN1C`, for which the Activity in data set [6] was determined as 56%; in data set [7] it was 35%; in [8] it was 9%.
For the compound `COc1ccc2c(c1NCc1ccccc1)C(=O)O[C@@H]2[C@H]1c2c(cc3c(c2OC)OCO3)CCN1C`, the Activity in data set [24] came out at 8%; in data set [25] it was 29%; in data set [26], 63%.
As to `COc1ccc2c(c1N)C(=O)O[C@@H]2[C@H]1c2c(c(Br)c3c(c2OC)OCO3)CCN1C`, the Activity in [13] was 4%; in data set [14], 15%; in data set [15], 81%.
As to `COc1ccc2c(c1N)C(=O)O[C@@H]2[C@H]1c2c(cc3c(c2OC)OCO3)CCN1C`, the values for the exposure (AUC) in [4] and in data set [10] were 391 ng·h/mL and 350 ng·h/mL, respectively. Moreover, in data set [5], the bioavailability came to 11.4%. The Activity in data set [27] came out at 1%; in data set [28], 7%; in data set [29], 92%. For the same compound, the pEC50 was 6.52 on Tubulin, 7.01 in the data set on A549 [9] and 7.08 in the data set on A549 [16]. In addition, the result in the data set with NIH3T3 [30] was inactive. Further, in data set [18], the Vd stood at 8.47 L/kg. The half-life in [19] was 62.6 min. The clearance in data set [20] amounted to 95.3 mL/min/kg.
